Bioassay records: PubChem, Broad Institute
GSIS activator = GLuc luminescence reporter in INS-1E cells, primary screen for activators of glucose-dependent secretion of insulin | INS-1E GLuc reporter insulin secretion, 2-3 h | activation, % at 16.6 µM | 370,000 compounds, 0.61% hits | AID 743287;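 active means lowest replicate activation of at least 40%, so every replicate reaches that level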;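 further: 0% = median of neutral control wells and 100% = median of IBMX positive control wells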
Cneo AK release = causes C. neoformans cell lysis | 360,000 compounds, 0.2% hits | lysis activity, % at 15 µM | adenylate kinase release luminescence, 4 h; normalised: neutral wells 0, clomiphene wells 100;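 active means mean lysis activity across replicates of at least 80%, whatever share of replicates individually reach that level; inactive means mean lysis activity below 80%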
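Test system: log-phase Cryptococcus neoformans yeast cells; Quantity: yeast cell density of 5 × 10^6 cells/mL; Buffer or medium: YPD; Doses: single compound concentration per well; Timing: 4 h at 37 °C static, read 1 h later; Measured by: AK luminescence; Read-out basis: lysis from increased AK signal; Control set: Clomiphene as positive control.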
HIV Env fusion = blocks HIV Env-driven cell-cell fusion. HeLa-JRFL Env/CEM21 cell fusion, luciferase. inhibition, % at 12.3 µM. 360,000 compounds, 1.1% hits. AID 651610;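 active means mean replicate inhibition score of at least 50 and every replicate individually at or above 50; inconclusive means only one of the two criteria met; inactive means mean below 50 and not all replicates reaching 50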;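 further: 0% = plate neutral controls and 100% = maraviroc near 300 nM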
miR122 inh = miR-122 inhibition in Huh7 cells; 340,000 compounds, 0.3% hits; Huh7 miR-122 Renilla luciferase sensor, 48 h; neutral wells = 0, positive control = 100; activation (reporter increase), % at 12.5 µM; AID 602342;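 active means mean replicate activation score at least 90 and every replicate individually at or above 90; inconclusive means only one of the two criteria met; inactive means neither criterion met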;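 further: higher luciferase means less miR-122 activity so hits act as miR-122 inhibitors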
dFosB act = activators of mouse delta FosB homodimer. purified delta FosB, TAMRA-CDK5 oligo fluorescence polarization; percent of positive-control signal above neutral wells. AID 493131. 340,000 compounds, 0.99% hits. P13346. activation, % at 25 µM;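 active means mean activation above about 17%, with every replicate also reaching it, limit read from the data, passing the limit was not always enough; inconclusive means only one of the two conditions met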
Target sequence (P13346 whole entry, looked up): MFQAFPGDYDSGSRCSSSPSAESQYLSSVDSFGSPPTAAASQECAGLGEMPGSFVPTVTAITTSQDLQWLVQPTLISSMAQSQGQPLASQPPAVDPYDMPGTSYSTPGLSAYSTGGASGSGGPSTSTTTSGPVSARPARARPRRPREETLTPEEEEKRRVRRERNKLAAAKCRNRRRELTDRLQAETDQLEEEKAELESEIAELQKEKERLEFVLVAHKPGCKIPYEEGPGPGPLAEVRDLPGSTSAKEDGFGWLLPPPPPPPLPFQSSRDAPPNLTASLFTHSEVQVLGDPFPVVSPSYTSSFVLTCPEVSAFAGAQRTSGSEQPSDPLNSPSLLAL
Rtt109 Vps75 = blocks Candida albicans Rtt109/Vps75 acetyltransferase activity; Q5AAJ8; purified Rtt109/Vps75, ThioGlo CoA-SH fluorescence, 4 h; inhibition, % at 34.9 µM; 330,000 compounds, 0.16% hits; AID 540336;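 active means inhibition of at least 50% in every replicate; inconclusive means best replicate reaches 50% inhibition but some replicates fall short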
Target sequence (Q5AAJ8 whole entry, looked up): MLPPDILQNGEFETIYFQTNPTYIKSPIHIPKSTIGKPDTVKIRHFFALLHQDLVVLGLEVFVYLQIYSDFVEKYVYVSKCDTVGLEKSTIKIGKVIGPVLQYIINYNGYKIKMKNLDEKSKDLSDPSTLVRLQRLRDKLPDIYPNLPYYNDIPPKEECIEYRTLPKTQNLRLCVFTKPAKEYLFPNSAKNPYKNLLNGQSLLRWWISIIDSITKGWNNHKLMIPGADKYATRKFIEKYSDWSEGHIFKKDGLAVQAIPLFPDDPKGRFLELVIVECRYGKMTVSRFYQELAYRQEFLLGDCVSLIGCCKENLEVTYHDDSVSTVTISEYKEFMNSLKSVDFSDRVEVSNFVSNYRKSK
Starred values were filed as active, the others as inactive; i = inactive; ? = inconclusive; . = not tested or not shown; [ ] = remark or other dose. The list is not random: actives were taken first. Their share in the collection is about 2.4%.

SMILES	GSIS activator	Cneo AK release	HIV Env fusion	miR122 inh	dFosB act	Rtt109 Vps75
CCNC(=O)C[C@@H]1CC[C@H]2[C@H](COc3ccc(NC(=O)c4ccccc4Cl)cc3C(=O)N2C)O1	-6	0	-11[16.7 µM]	38[16.7 µM]	.	.
COc1cc2ccc(=O)oc2c(O[C@@H]2O[C@H](CO)[C@@H](O)[C@H](O)[C@H]2O)c1O	8	0	0	1	5	i
Cc1ccc(S(=O)(=O)N2CCN(C(=O)COC(=O)c3ccc(Cl)nc3)CC2)c(C)c1	7	2	-3	-4	32*	0
Cc1c(Br)c([N+](=O)[O-])nn1CC(=O)Nc1sc2c(c1C(=O)OC(C)C)CCCC2	46*	1	-30	-2	-4	-8
COc1ccc([Si](C)(C)[C@@H]2[C@@H](CCO)O[C@]3(C(=O)N(Cc4ccc(N5CCOC5=O)cc4)c4ccccc43)[C@H]2C)cc1	.	-36	57*[16.7 µM]	.	.	.
Fc1ccccc1CNc1ncnc2sccc12	5	1	39	-8	-4	.
CC1(C)N=C(N)N=C(N)N1c1cccc(CC(=O)Nc2ccccc2)c1	.	-2	-9	-1	.	.
CCCC(=O)Nc1ccc2c(c1)C(=O)N(C)[C@H]1CC[C@@H](CC(=O)NCC3CCCCC3)O[C@@H]1CO2	3	-4	6[16.7 µM]	-1[16.7 µM]	.	.
COc1cccc(/C=N/Nc2nc(Nc3ccc([N+](=O)[O-])cc3)nc(N3CCCC3)n2)c1O	6	5	22	-3	67*	-7
CC(C)CCN(C(=O)c1csnn1)C(C(=O)NC1CCCC1)c1ccc(F)cc1 (configuration not stated)	-40	-1	76*	.	-13	11
CNC[C@@H]1Oc2ccccc2CC(=O)N(C)C[C@H]1C	7	.	.	.	.	.
CCC(=O)OCCNc1cc(SCCC(=O)OC)c2nonc2c1[N+](=O)[O-]	-21	.	14	.	-8	-2
COc1ccc(-c2cnc3c(c2)C(=O)N([C@H](C)CO)C[C@H](C)[C@H](CN(C)S(C)(=O)=O)O3)cc1	-4	-16	-16[16.7 µM]	16[16.7 µM]	.	.
CCCNC(=O)C[C@H]1CC[C@H]2[C@H](COc3ccc(NC(=O)Nc4cccc(C)c4)cc3C(=O)N2C)O1	-5	-1	6[16.7 µM]	21[16.7 µM]	.	.
Cc1cc(S(=O)(=O)Nc2ccc3ccccc3c2)c(C)s1	-31	-2	.	540*	-1	3
COc1ccc(S(=O)(=O)N2CCCCC2)cc1NC(=O)C1CCCC1	52*	4	10	4	-3	-6
COc1nc(N2CCOCC2)nc(-n2cccc2)n1	57*	2	8	2	-5	-6
CN1C(=CC=C2C=C(I)C(=O)C(I)=C2)C(C)(C)c2ccccc21	-36	3	-9	8	175*	2
COc1cc(NC2c3ccccc3C(=O)N2Cc2ccccc2Cl)cc(OC)c1 (configuration not stated)	2	8	65*	9	-1	0
COc1ccc(-c2nc3cc(C)c(Br)c(C)n3c2Cc2ccccc2)cc1OC	11	-10	71*	3	.	.
CCOC(=O)C1=C[C@@H](C(C)(C)C)N(S(=O)(=O)c2ccc(C)cc2)[C@H]1c1ccc(OC)cc1	9	1	15	0	.	.
C/C(=N\NC(=O)CC1N=C(Cc2ccccc2)NNC1=O)c1ccc(Cl)cc1Cl (configuration not stated)	142*	4	.	-2	-3	9
CCOc1ccc(C(=O)OCC(=O)NC2CCCC2)cc1OCC	41*	-3	10	-6	-4	0
CC(C)C#Cc1ccc2c(c1)O[C@@H](CN(C)C(=O)c1cccc(F)c1)[C@@H](C)CN([C@H](C)CO)S2(=O)=O	1	1	7[16.7 µM]	9[16.7 µM]	.	.
Cc1ccc(/C=C2/CNC/C(=C/c3ccc(C)cc3)C2=O)cc1	9	.	66*	3	-10	0
SMILES	GSIS activator	Cneo AK release	HIV Env fusion	miR122 inh	dFosB act	Rtt109 Vps75
CC=Cc1ccc2n(c1=O)C[C@H]1[C@H](CO)[C@@H](C(=O)NCc3ccccc3)N(CC)[C@@H]21 (mixture of isomers)	13	.	.	.	.	.
CCN(c1ccccc1)S(=O)(=O)c1ccc(OC)c(OC)c1	55*	.	.	-6	4	-15
CCOC(=O)C1=C(COC(=O)c2cccs2)NC(=O)NC1C (configuration not stated)	59*	-1	.	.	-3	-7
O=C1NCCOCn2nncc2CC[C@H]1Cc1ccc(Cl)cc1	13	.	.	.	.	.
CC(C)Cc1nc2sc3c(=O)[nH]cnc3c2c2c1CCC2	13	6	-37	126*	-11	-12
COc1cc(/C=C(/C(=O)O)c2ccc(-c3ccccc3)cc2)cc(OC)c1OC	10	2	-25	4	-2	-5
Cc1noc(C)c1S(=O)(=O)N(C)C[C@@H]1Oc2ccc(NC(=O)NC3CCCCC3)cc2CC(=O)N([C@@H](C)CO)C[C@@H]1C	-10	1	62*[16.7 µM]	7[16.7 µM]	.	.
CC(=O)Nc1ccc(NC(=O)CCC(=O)Oc2ccc(C)cc2)cc1	7	2	-1	2	-9	-4
COc1ccc2c3c(n(C)c2c1)[C@H](CO)NCC31CN(C(=O)Nc2ccc3c(c2)OCO3)C1	13	.	.	.	.	.
CCCN1C[C@H](C)[C@H](OC)CN(C)C(=O)c2cc(NS(=O)(=O)c3cn(C)cn3)ccc2OC[C@@H]1C	7	0	.	.	.	.
CN1C(=O)c2cc(NC(=O)Cc3ccccc3)ccc2OC[C@@H]2O[C@@H](CC(=O)NCc3ccc(Cl)cc3)CC[C@@H]21	-21	-3	17[16.7 µM]	233*[16.7 µM]	.	.
O=C(c1ccccc1)c1ccccc1	.	2	.	-8	0	-5
COc1ccc2c(c1)-c1c(ssc1=S)C(C)(C)N2	.	-2	62*	12	-2	0
O=C1Nc2ccccc2N(C(=O)c2ccc3ccccc3c2)C1c1nc2ccccc2[nH]1 (configuration not stated)	121*	.	-127	.	.	.
COc1ccc2c3c(n(C)c2c1)[C@H](CO)N(Cc1nccs1)CC31CN(C(C)=O)C1	21	.	.	.	.	.
O=C1N[C@H](c2ccccc2)COCc2cnnn2CC[C@@H]1Cc1ccc(-c2ccccc2)cc1	13	.	.	.	.	.
